Experimental findings from publication PMC3281520 (Nature chemical biology, 2012) are described below.

Series [1] deals with T1, ProRS (amino acids 998–1513 of human EPRS) (Homo sapiens, UniProt P07814).
T1 sequence (P07814 998-1512 limits assumed): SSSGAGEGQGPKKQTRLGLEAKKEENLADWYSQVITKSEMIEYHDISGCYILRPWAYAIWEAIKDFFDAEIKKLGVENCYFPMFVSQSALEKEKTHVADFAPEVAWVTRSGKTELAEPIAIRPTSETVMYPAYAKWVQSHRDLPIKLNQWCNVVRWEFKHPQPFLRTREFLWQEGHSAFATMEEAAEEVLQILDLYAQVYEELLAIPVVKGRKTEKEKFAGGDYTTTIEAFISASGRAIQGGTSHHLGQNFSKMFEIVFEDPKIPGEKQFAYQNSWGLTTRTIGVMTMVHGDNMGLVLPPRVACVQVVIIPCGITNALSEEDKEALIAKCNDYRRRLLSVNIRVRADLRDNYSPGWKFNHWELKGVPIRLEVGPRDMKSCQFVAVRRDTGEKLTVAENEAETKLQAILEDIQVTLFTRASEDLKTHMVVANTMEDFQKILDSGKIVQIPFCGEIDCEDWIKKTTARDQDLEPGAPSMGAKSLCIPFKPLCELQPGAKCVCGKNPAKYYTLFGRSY
In words: [3H]-HFol binding to immobilized ProRS. An outline of the steps: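 His6-tagged human EPRS prolyl-tRNA synthetase domain, expressed in E. coli, immobilized on Ni-NTA beads. Beads washed twice in ice-cold buffer; bound counts by scintillation, with beads given tag-free E. coli extract as background.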

Series [2] deals with primary murine CD4+ CD25− T cells. In words: Th17 cell differentiation. Type of series: cell-based, mouse. An outline of the steps:
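CD4+ CD25− T cells from spleens and peripheral lymph nodes of wild-type C57B/6 mice, TCR-activated under Th17-polarizing conditions with test compound and amino acid supplements: 10x EAA or NEAA mixes, or single amino acids at 1 mM. Day 4 restimulation with PMA 10 nM, ionomycin and brefeldin A for 4–5 h. Intracellular cytokine staining, flow cytometry; % IL-17+ IFNγ− cells, triplicate wells, SD.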

The next series deals with AAR pathway in MEFs. In words: AAR pathway activation in MEFs. Type of series: cell-based, mouse. The note with it: 2 hours (Fig. 5a); for stimulation of GCN2 phosphorylation in the presence of proline: 2 mM proline. An outline of the steps:
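MEFs grown in 10% FCS/DMEM, then exposed to test compound with or without 2 mM proline for 2 h. Lysis was in RIPA with 5 mM EDTA, phosphatase and protease inhibitors. Western blot for total GCN2 and Thr898-phospho-GCN2; three separate experiments. For CHOP: 50 nM test compound ± 2 mM proline, lysis 6 h later, CHOP Western blot with cytoplasmic actin as loading control.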

For series [3], the system named is translation in rabbit reticulocyte lysate (RRL). Kind of series: Cell free in vitro translation in rabbit reticulocyte lysate. Type of series: biochemical. The note with it: for effect on translation of luciferase RNA in RRL: cell free, luminescence assay (Fig. 2a, 2b); for translation of Nopropep (proline-free polypeptide) in RRL / translation of Propep (polypeptide with proline dipeptide) in RRL: inhibitor 1 μM, anti-myc Western blot (Fig. 2c). An outline of the steps:
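Rabbit reticulocyte lysate per kit instructions, standard amino acid mix diluted 5-fold; sometimes preincubated at 30 degrees with another RNA to deplete endogenous charged tRNAs. Luciferase mRNA translation read by luciferase luminescence. Rescue with amino acid mixtures or single amino acids at 1 mM each; triplicates, SD. Myc-tagged peptides ± proline dipeptide: inhibitors 1 μM, proline 1 mM, anti-myc Western blot.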
For orientation: Immunoblotting shows a protein as a band on a membrane.

Series [4] deals with mouse embryo fibroblasts (MEFs). In words: ECM gene expression and protein production in fibroblasts. Type of series: cell-based. An outline of the steps: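 MEFs in 10% FCS/DMEM were treated with 50 nM test compound and/or 2 mM proline. Exposure was 4 h for CHOP and S100A4 and 24 h for Col1A1 and Col1A2. mRNA by quantitative RT-PCR, normalised to TBP, relative to untreated. Triplicate determinations from triplicate plates; two-tailed Student's t test for compound alone versus compound plus proline.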

The subject of the next series is mTORC1 signaling. In words: mTORC1 signaling in T cells and fibroblasts. Type of series: cell-based, mouse. The note with it: 100 nM HF in MEFs (Supplementary Fig. 10).
The subject of series [5] is prolyl-tRNA charging in the RRL system. Kind of series: tRNA charging in RRL. The format is biochemical, rabbit. The note with it: doses comparable to those that inhibit translation (Fig. 2d). An outline of the steps:
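Rabbit reticulocyte lysate incubated with 1 μCi 14C-proline or 35S-methionine, added bovine tRNA and 2 μM puromycin to block use of charged tRNA in translation, with or without test compound. Total tRNA then extracted with a small-RNA isolation kit. Radioactivity in tRNA measured by liquid scintillation counting; triplicates, SD.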

Series [6] addresses prolyl tRNA synthetase domain of human EPRS (ProRS) (Homo sapiens, UniProt P07814). Kind of series: Assay of ProRS activity. The format is biochemical.
A short description of series [7]: Intracellular HF levels by anti-HF ELISA. Type of series: in vitro ADME, mouse. The note with it: MEFs, 2 mM proline, 2 hours (Supplementary Fig. 11). (An ELISA detects its analyte on a solid surface through an enzyme-linked reagent.)

With `C[C@H](N)C(=O)NS(=O)(=O)OC[C@H]1O[C@@H](n2cnc3c(N)ncnc32)[C@H](O)[C@@H]1O` [AlaSAd, alanyl sulfamoyl adenosine], the “inhibition of binding of [3H]-HFol to ProRS at 50 nM” value in [1] (50 nM (Fig. 4a)) is recorded as “partially inhibited”.

For the compound `C[C@@H]1C[C@H](C)C[C@H](C)[C@@H](O)CC(=O)O[C@H]([C@@H]2CCC[C@H]2C(=O)O)C/C=C/C=C(/C#N)[C@H](O)[C@@H](C)C1` [Borrelidin, borrelidin], the Th17 cell differentiation entry in series [2] (Th17 polarizing conditions, borrelidin 6 nM (Supplementary Fig. 13)) is on record as “inhibited”. Besides, the “effects on Th17 differentiation on addition of excess cognate amino acid” value in series [2] (threonine 1 mM (Fig. 6b)) is “reversed”.

Turning to `O=C(C[C@H]1NCCC[C@@H]1O)Cn1cnc2ccccc2c1=O` [FF, febrifugine], in the series with AAR pathway in MEFs, the “stimulation of GCN2 phosphorylation in the presence of proline” value is on record as “abrogated” and the “GCN2 phosphorylation in fibroblasts” value was “stimulation”. In series [3], the “effect on translation of luciferase RNA in RRL” value is given as “inhibited”, the “translation of Nopropep (proline-free polypeptide) in RRL” value is recorded as “no effect” and the “translation of Propep (polypeptide with proline dipeptide) in RRL” value is listed as “prevent translation”.

On to `O=C(CC1NCCCC1O)Cn1cnc2cc(Br)c(Cl)cc2c1=O` (stereo not shown) [HF, halofuginone], for which the “inhibition of ECM proteins in the presence of proline” value in [4] (2 mM proline in the media (Supplementary Fig. 15)) was “reversed”. In addition, in [4] (24 hours treatment (Fig. 6d)), the “production of secreted Type I procollagen and of fibronectin” value is on record as “dramatically inhibited”. For the same compound, the “expression of mRNA encoding CHOP” value in series [4] (MEFs, HF 50 nM, 4 hours (Fig. 6c)) was “stimulated”. The “mRNA levels of Col1A1, Col1A2, and S100A4” value in [4] (MEFs, HF 50 nM, 4 hours (S100A4) or 24 hours (Col1A1, Col1A2), restored by proline (Fig. 6c)) is “inhibits”. Moreover, the “35S-methionine incorporation into total protein” value in series [4] (doses that inhibit ECM protein production (Fig. 6d)) was “did not significantly change”. The “competition of [3H]-HFol binding to ProRS” value in series [1] (Fig. 3a) is reported as “competed”. For the same compound, in the series with AAR pathway in MEFs, the “stimulation of GCN2 phosphorylation in the presence of proline” value is on record as “abrogated” and the “GCN2 phosphorylation in fibroblasts” value is given as “stimulation”. Further, the “inhibition of mTORC1 signaling” value in the series with mTORC1 signaling is “without concomitant inhibition”. In addition, in series [5], the “incorporation of 14C-Pro into tRNA” value is listed as “inhibited”. Affinity in [6] was put at a Ki of 18.3 nM. Besides, the “intracellular accumulation of HF on proline addition” value in series [7] is reported as “not affected”. In series [3], the “effect on translation of luciferase RNA in RRL” value is “inhibited”, the “translation of Nopropep (proline-free polypeptide) in RRL” value was “no effect” and the “translation of Propep (polypeptide with proline dipeptide) in RRL” value is given as “prevent translation”. The “translation inhibited by HF, after supplementation of RRL with excess amino acids” value in series [3] (proline 1 mM, only proline is effective (Fig. 2a)) is given as “restores”. For the same compound, the “Th17 differentiation in HF-treated T cells with individual amino acid supplement” value in [2] (10 nM HF, proline 1 mM, only proline effective (Fig. 6a)) is on record as “rescued”.
